Type in all cases: functional, cell-based
One assay deals with RAW264.7. Briefly: Cytotoxic activity against mouse RAW264.7 cells assessed as reduction in cell viability incubated for 48 hrs by MTT assay. Conditions: for IC50: raw264.7; for pIC50: Mus musculus, RAW264.7, 48 h, read-out: IC50; call rule not given here. Summed up:
(§1)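 Cells seeded at 1 × 10^4 per well and left 24 h at 37 °C, 5% CO2 to attach, then given test substances at 200 to 0.05 μM for 48 h. Substances were dissolved in DMSO and diluted in medium (0.06–2.0% DMSO in cultures). MTT (5 mg/mL stock) was added for the final 4 h, and formazan was dissolved in acidic isopropanol. Absorbance was read at 570/650 nm against vehicle (100%). IC50 came from nonlinear regression of log-normalized data, six doses in triplicate, at least three experiments.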

The next assay has as its system A549. Briefly: Cytotoxic activity against human A549 cells assessed as reduction in cell viability incubated for 48 hrs by MTT assay. An outline of the steps:
as §1
In general terms: Formazan colour is commonly taken as a measure of viable cells.

For another assay, the system named is PC-3. Briefly: Cytotoxic activity against human PC3 cells assessed as reduction in cell viability incubated for 48 hrs by MTT assay. Conditions: for IC50: pc-3. An outline of the steps:
as §1

The subject of a further assay is HeLa. Briefly: Cytotoxic activity against human HeLa cells assessed as reduction in cell viability incubated for 48 hrs by MTT assay. An outline of the steps:
as §1

Assay [1] in a line: Cytotoxic activity against mouse M12.C3.F6 cells assessed as reduction in cell viability incubated for 48 hrs by MTT assay. Summed up:
as §1

pIC50: −log10 of the molar value.

As for `CC(C)=CCC/C(C)=C/C/C=C(\C)[C@H]1CCC2[C@@]3(C)CCC(=O)C(C)(C)C3CC[C@]21C` (stereo partly specified), the IC50 entry (with RAW264.7; with A549; in the assay on PC-3; with HeLa; in assay [1]) was “Not Active” each time.
Turning to `CC(C)=CCC/C(C)=C/C/C=C(\C)[C@H]1CCC2[C@@]3(C)CC[C@H](O)C(C)(C)C3CC[C@]21C` (stereo partly specified), the IC50 result (in the assay with RAW264.7; in the assay on A549; in the assay with PC-3; with HeLa; in assay [1]) was “Not Active” in each case.
Regarding `CC(=O)OC[C@H](Cc1ccc2c(c1)OCO2)[C@H](COC(C)=O)Cc1ccc2c(c1)OCO2`, the negative-log IC50 (pIC50) with RAW264.7 was 5.01.
The same measure, in the same setting: with `COc1cc(C[C@@H]2COC[C@H]2Cc2ccc3c(c2)OCO3)cc(OC)c1OC` the figure was 6.40.
Consider `COc1cc(C[C@@H](COC(C)=O)[C@H](COC(C)=O)Cc2ccc3c(c2)OCO3)cc(OC)c1OC`, for which the pIC50 is 6.70 in the assay on RAW264.7 and 5.60 in assay [1] (Mus musculus, 48 h, read-out: IC50).
In the case of `CC(=O)O[C@@]1(C(C)C)C/C=C(\C)CC[C@@H]2O[C@@]2(C)CC/C=C(\C)CC1` (relative stereo), the IC50 result (in the assay on RAW264.7; with A549; in the assay with PC-3; in the assay with HeLa; in assay [1]) was “Not Active” in each case.
`COc1cccc2c1C(=O)c1c(O)c3c(c(O)c1C2=O)C[C@@](O)(C(=O)CO)C[C@@H]3O[C@H]1C[C@H](N)[C@H](O)[C@H](C)O1` [DOXORUBICIN]: the pIC50 was 6.20 in the assay on RAW264.7 and 5.50 in the assay with PC-3 (Homo sapiens, PC-3, 48 h, read-out: IC50).

By pIC50 is commonly meant the IC50 on a negative log10 scale, so that one unit is a factor of ten.

The record behind these values is ChEMBL document CHEMBL3580629, “Diterpenoids and Triterpenoids from the Resin of Bursera microphylla and Their Cytotoxic Activity” (J Nat Prod, 2015).
